ChEMBL document CHEMBL1153763, “Discovering a new analogue of thalidomide which may be used as a potent modulator of TNF-alpha production” (Eur J Med Chem, 2009)

Assays:
HL-60 [1] = assay: Inhibition of okadaic acid-induced TNFalpha production in human HL60 cells at 30 uM after 16 hrs by ELISA relative to control; type: functional; conditions: HL-60, 16 h, values are per cent of control
Summary of the method: (§1)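 HL-60 cells in RPMI 1640 with 10% fetal bovine serum, 2 mM L-glutamine and penicillin/streptomycin, 37 °C, 5% CO2. Exponential cells (5×10^5 cells/mL) given 50 nM okadaic acid plus compound (30 µM) for 16 h. Cell number and morphology checked microscopically. Supernatant TNF-α measured by human TNF-α ELISA, expressed as % of okadaic acid-only treatment (100%). At least three experiments, triplicate means.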

HT-29 = assay: Cytotoxicity against human HT-29 cells by MTT assay; type: functional, cell-based
HL-60 [2] = assay: Enhancement of 12-O-tetradecanoylphorbol-13-acetate-induced TNFalpha production in human HL60 cell at 30 uM after 16 hrs by ELISA relative to control; type: functional
Summary of the method: as §1, with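 “co-treated with 10” for “given 50”, “TPA” for “okadaic acid”, “TPA-only” for “okadaic acid-only”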

ST486 = assay: Cytotoxicity against human ST486 cells by MTT assay; type: functional, cell-based
DLD-1 = assay: Cytotoxicity against human DLD1 cells by MTT assay; type: functional, cell-based
HL-60 [3] = assay: Cytotoxicity against human HL60 cells by MTT assay; type: functional, cell-based
HUVEC = assay: Cytotoxicity against HUVEC by MTT assay; type: cell-based; conditions: Homo sapiens

SMILES	response, % of control at 30 µM (HL-60 [1])	IC50 (HT-29)	Activity (HL-60 [2])	IC50 (ST486)	IC50 (DLD-1)	IC50 (HL-60 [3])	IC50 (HUVEC)
NC(=O)CCC(C(=O)O)N1C(=O)c2ccc3ccccc3c2C1=O (stereo unspecified)	111%	> 50 µM	146%	> 50 µM	> 50 µM	> 50 µM	> 50 µM
O=C1CCC(N2C(=O)c3ccccc3C2=O)C(=O)N1 (stereo unspecified) [THALIDOMIDE]	53%	> 50 µM	164%	> 50 µM	> 50 µM	> 50 µM	> 50 µM
O=C1CCC(N2C(=O)c3cccc4cc([N+](=O)[O-])cc(c34)C2=O)C(=O)N1 (stereo unspecified)	47%	> 50 µM	248%	> 50 µM	> 50 µM	> 50 µM	> 50 µM
CN(C)CCN1C(=O)CCC(N2C(=O)c3cccc4cc(N)cc(c34)C2=O)C1=O (stereo unspecified)	47%	> 50 µM	132%	> 50 µM	> 50 µM	> 50 µM	> 50 µM
Nc1cc2c3c(cccc3c1)C(=O)N(C1CCC(=O)NC1=O)C2=O (stereo unspecified)	46%	> 50 µM	138%	> 50 µM	> 50 µM	> 50 µM	> 50 µM
O=C1CCC(N2C(=O)c3cc4ccccc4cc3C2=O)C(=O)N1 (stereo unspecified)	138%	> 50 µM	166%	> 50 µM	> 50 µM	> 50 µM	> 50 µM
CN(C)CCN1C(=O)CCC(N2C(=O)c3ccc4ccccc4c3C2=O)C1=O (stereo unspecified)	59%	> 50 µM	105%	> 50 µM	> 50 µM	> 50 µM	> 50 µM
NC(=O)CCC(C(=O)O)N1C(=O)c2cc3ccccc3cc2C1=O (stereo unspecified)	60%	> 50 µM	258%	> 50 µM	> 50 µM	> 50 µM	> 50 µM
NC(=O)CCC(C(=O)O)N1C(=O)c2cccc3cc(N)cc(c23)C1=O (stereo unspecified)	49%	> 50 µM	140%	> 50 µM	> 50 µM	> 50 µM	> 50 µM
O=C1CCC(n2c(=O)c3cc4c(=O)n(C5CCC(=O)NC5=O)c(=O)c4cc3c2=O)C(=O)N1 (stereo unspecified)	34%	> 50 µM	294%	> 50 µM	> 50 µM	> 50 µM	> 50 µM
O=C1CCC(N2C(=O)c3cccc4cccc(c34)C2=O)C(=O)N1 (stereo unspecified)	49%	> 50 µM	158%	> 50 µM	> 50 µM	> 50 µM	> 50 µM
CN(C)CCN1C(=O)CCC(N2C(=O)C(c3ccccc3)=C(c3ccccc3)C2=O)C1=O (stereo unspecified)	6%	> 50 µM	672%	> 50 µM	> 50 µM	> 50 µM	> 50 µM
NC(=O)CCC(C(=O)O)N1C(=O)c2cccc3cccc(c23)C1=O (stereo unspecified)	55%	> 50 µM	116%	> 50 µM	> 50 µM	> 50 µM	> 50 µM
O=C1CCC(N2C(=O)C(c3ccccc3)=C(c3ccccc3)C2=O)C(=O)N1 (stereo unspecified)	47%	> 50 µM	147%	> 50 µM	> 50 µM	> 50 µM	> 50 µM
NC(=O)CCC(C(=O)O)N1C(=O)C(c2ccccc2)=C(c2ccccc2)C1=O (stereo unspecified)	66%	> 50 µM	146%	> 50 µM	> 50 µM	> 50 µM	> 50 µM
CN(CCN1C(=O)CCC(N2C(=O)c3ccccc3C2=O)C1=O)CCN1C(=O)CCC(N2C(=O)c3ccccc3C2=O)C1=O (stereo unspecified)	99%	> 50 µM	159%	> 50 µM	> 50 µM	> 50 µM	> 50 µM
CN(C)CCN1C(=O)CCC(N2C(=O)c3cccc4cc([N+](=O)[O-])cc(c34)C2=O)C1=O (stereo unspecified)	48%	> 50 µM	124%	> 50 µM	> 50 µM	> 50 µM	> 50 µM
O=C1CCC(N2C(=O)c3ccc4ccccc4c3C2=O)C(=O)N1 (stereo unspecified)	78%	> 50 µM	161%	> 50 µM	> 50 µM	> 50 µM	> 50 µM
CN(C)CCN1C(=O)CCC(N2C(=O)c3cccc4cccc(c34)C2=O)C1=O (stereo unspecified)	91%	> 50 µM	107%	> 50 µM	> 50 µM	> 50 µM	> 50 µM
CN(C)CCN1C(=O)CCC(N2C(=O)c3cc4ccccc4cc3C2=O)C1=O (stereo unspecified)	50%	> 50 µM	149%	> 50 µM	> 50 µM	> 50 µM	> 50 µM
CN(C)CCN1C(=O)CCC(n2c(=O)c3cc4c(=O)n(C5CCC(=O)N(CCN(C)C)C5=O)c(=O)c4cc3c2=O)C1=O (stereo unspecified)	77%	> 50 µM	138%	> 50 µM	> 50 µM	> 50 µM	> 50 µM
NC(=O)CCC(C(=O)O)N1C(=O)c2cccc3cc([N+](=O)[O-])cc(c23)C1=O (stereo unspecified)	51%	> 50 µM	86%	> 50 µM	> 50 µM	> 50 µM	> 50 µM
CN(C)CCN1C(=O)CCC(N2C(=O)c3ccccc3C2=O)C1=O (stereo unspecified)	93%	> 50 µM	125%	> 50 µM	> 50 µM	> 50 µM	> 50 µM
